These results are taken from ChEMBL document CHEMBL3227981, “Studies on biologically active nucleosides and nucleotides. 5. Synthesis and antitumor activity of some 2,2'-anhydro-1-(3',5'-di-O-acyl-beta-D-arabinofuranosyl)cytosine salts and 2,2'-anhydro-1-(3'-O-acyl-beta-D-arabinofuranoxyl)cytosine 5'-phosphates” (J Med Chem, 1979).

Series [1] relates to L1210. The series is described as follows: Antitumor activity against mouse L1210 cells allografted in BDF1 mouse assessed as increase of host life span at 100 mg/kg, ip qd for 5 days. In kind it is functional. As to conditions: route intraperitoneal. The procedure, abridged:
(§1)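 BDF1 mice were given 1×10^5 L1210 cells ip. Compound was dissolved or suspended in 0.9% NaCl with 0.1% HCO-60 and given ip daily for 5 days, starting 24 h after inoculation. Groups had 6–10 mice. ILS = (T/C − 1) × 100, from mean survival time of treated versus control mice, observed over 60 days.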

The nature of series [2]: Toxicity in ip dosed ICR mouse up to 3 weeks. In kind it is organism-based. As to conditions: in vivo. In short, it runs like this:
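Maximum tolerated dose was set from a single ip injection into three female ICR mice weighing 20–21 g, followed by 3 weeks of observation.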

Series [3] concerns L1210. The series is described as follows: Antitumor activity against mouse L1210 cells allografted in BDF1 mouse assessed as increase of host life span at 25 mg/kg, ip qd for 5 days. It is filed as functional. As to conditions: route intraperitoneal. In short, it runs like this: as §1
Series [4] deals with L1210. The series is described as follows: Antitumor activity against mouse L1210 cells allografted in BDF1 mouse assessed as increase of host life span at 200 mg/kg, po qd for 5 days. In kind it is functional. The procedure, abridged: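 L1210 cells (1×10^5) were implanted ip in BDF1 mice. Oral dosing began 24 h later and ran once daily for 5 days, with compound in 0.9% saline containing 0.1% HCO-60 as solution or suspension. Six to ten mice per group. Percent ILS was (T/C − 1) × 100 on mean survival time, with a 30-day observation period.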

In the case of `CCCCCCCCOc1ccc(C(=O)OC[C@H]2O[C@@H]3[C@H](Oc4nc(=N)ccn43)[C@@H]2OC(=O)c2ccc(OCCCCCCCC)cc2)cc1.Cl`, the Activity in the series on L1210 [1] was 12.8%. In series [2], this compound came in with an MTD at 504 h of 300 mg/kg.
On to `CCOc1ccc(C(=O)OC[C@H]2O[C@@H]3[C@H](Oc4nc(=N)ccn43)[C@@H]2OC(=O)c2ccc(OCC)cc2)cc1.Cl`, for which the figures for the Activity in the series on L1210 [1] and with L1210 [3] were 67.5% and 33.3%, respectively. Besides, in series [2], the MTD at 504 h stood at 500 mg/kg.
Taken in the same sequence, the figures for `F[B-](F)(F)F.[NH2+]=c1ccn2c(n1)O[C@@H]1[C@H](OC(=O)CCCCCN3C(=O)c4ccccc4C3=O)[C@@H](COC(=O)CCCCCN3C(=O)c4ccccc4C3=O)O[C@H]12` were 60.3%, 23.1% and 300 mg/kg.
In the case of `Cl.N=c1ccn2c(n1)O[C@@H]1[C@H](OC(=O)c3ccc(Cl)cc3)[C@@H](COC(=O)c3ccc(Cl)cc3)O[C@H]12`, the Activity in the series on L1210 [1] came out at 105.1%; in the series with L1210 [3], 31.3%; with L1210 [4], 21.8%. This compound also yielded an MTD at 504 h in series [2] of 750 mg/kg.
Consider `CCOCCC(=O)OC[C@H]1O[C@@H]2[C@H](Oc3nc(=N)ccn32)[C@@H]1OC(=O)CCOCC.Cl`, for which the results for the Activity in the series with L1210 [1] and with L1210 [3] were 57.5% and 15.4%, respectively.
For `Cl.N=c1ccn2c(n1)O[C@@H]1[C@H](OC(=O)CCNC(=O)c3ccccc3)[C@@H](COC(=O)CCNC(=O)c3ccccc3)O[C@H]12`, the Activity in the series with L1210 [1] is on record as 32.1%; in the series on L1210 [3] it was 2.6%.
On to `Cl.N=c1ccn2c(n1)O[C@@H]1[C@H](OC(=O)c3cccc(Cl)c3)[C@@H](COC(=O)c3cccc(Cl)c3)O[C@H]12`, for which the values for the Activity in the series on L1210 [3] and with L1210 [4] were 28.2% and 38.5%, respectively. Also, the MTD at 504 h in series [2] is less than 300 mg/kg.
As for `Cc1ccc(S(=O)(=O)NCCC(=O)OC[C@H]2O[C@@H]3[C@H](Oc4nc(=[NH2+])ccn43)[C@@H]2OC(=O)CCNS(=O)(=O)c2ccc(C)cc2)cc1.F[B-](F)(F)F`, the Activity came to 47.5% in the series with L1210 [1] and 15% in the series on L1210 [3].
In the case of `CCCCCCCOCCC(=O)OC[C@H]1O[C@@H]2[C@H](Oc3nc(=N)ccn32)[C@@H]1OC(=O)CCOCCCCCCC.Cl`, the Activity in the series on L1210 [3] was determined as 28.2%. The MTD at 504 h in series [2] stood at 100 mg/kg.
As for `Cl.N=c1ccn2c(n1)O[C@@H]1[C@H](OC(=O)c3ccccc3Cl)[C@@H](COC(=O)c3ccccc3Cl)O[C@H]12`, the Activity in the series on L1210 [3] was 25.6%; in the series with L1210 [4], 28.2%. The MTD at 504 h in series [2] is less than 300 mg/kg.
As to `Cl.N=c1ccn2c(n1)O[C@@H]1[C@H](OC(=O)c3ccc(F)cc3)[C@@H](COC(=O)c3ccc(F)cc3)O[C@H]12`, the Activity in the series on L1210 [1] came to 47.4%; in the series on L1210 [3] it was 10%; with L1210 [4], 38.5%. For the same compound, the MTD at 504 h in series [2] turned out to be 500 mg/kg.
`F[B-](F)(F)F.[NH2+]=c1ccn2c(n1)O[C@@H]1[C@H](OC(=O)c3cccc4ccccc34)[C@@H](COC(=O)c3cccc4ccccc34)O[C@H]12`: the Activity is 82.1% in the series on L1210 [1] and 35.5% with L1210 [3]. This compound registered an MTD at 504 h in series [2] of 500 mg/kg.
For the compound `F[B-](F)(F)F.[NH2+]=c1ccn2c(n1)O[C@@H]1[C@H](OC(=O)CCN3C(=O)c4ccccc4C3=O)[C@@H](COC(=O)CCN3C(=O)c4ccccc4C3=O)O[C@H]12`, the Activity came to 39.7% with L1210 [1] and 2.6% in the series with L1210 [3].
With `CC(C)(C)C(=O)O[C@H]1[C@H]2Oc3nc(=N)ccn3[C@@H]2O[C@@H]1COC(=O)CCCCCCC(=O)OC[C@H]1O[C@@H]2[C@H](Oc3nc(=N)ccn32)[C@@H]1OC(=O)C(C)(C)C.Cl`, the Activity came out at 25% in the series on L1210 [3] and 41% with L1210 [4]. In addition, the MTD at 504 h in series [2] was less than 300 mg/kg.
